Data taken from ChEMBL document CHEMBL1134624, “Potent and selective ET-A antagonists. 1. Syntheses and structure-activity relationships of N-(6-(2-(aryloxy)ethoxy)-4-pyrimidinyl)sulfonamide derivatives” (J Med Chem, 2001).

How the values were obtained:
Endothelin-1 receptor [1] = biological target: T1, Endothelin-1 receptor (Rattus norvegicus, UniProt P26684); assay: In vitro for specific binding of [125I]ET1 to A10 cell expressed in endothelin A receptor; format: cell-based
T1 sequence (P26684 whole entry): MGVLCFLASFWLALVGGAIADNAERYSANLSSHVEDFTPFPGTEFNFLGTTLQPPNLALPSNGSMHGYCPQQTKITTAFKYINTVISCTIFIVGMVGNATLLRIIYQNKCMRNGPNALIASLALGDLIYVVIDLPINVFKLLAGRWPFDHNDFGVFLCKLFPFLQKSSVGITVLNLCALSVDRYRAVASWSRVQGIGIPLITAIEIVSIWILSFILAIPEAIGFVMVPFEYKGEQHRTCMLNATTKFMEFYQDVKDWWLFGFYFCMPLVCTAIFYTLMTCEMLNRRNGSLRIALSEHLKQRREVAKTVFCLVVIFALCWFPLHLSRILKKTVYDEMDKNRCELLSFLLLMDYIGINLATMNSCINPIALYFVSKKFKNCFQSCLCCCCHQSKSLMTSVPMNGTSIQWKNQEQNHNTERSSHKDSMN

Endothelin-1 receptor [2] = biological target: T2, Endothelin-1 receptor (Sus scrofa, UniProt Q29010); assay: In vitro inhibition of [125I]ET1 binding to Endothelin A receptor in porcine aortic membrane from endothelial cells; format: cell membranes; conditions: in the assay text read “with endothelium removed” for “from endothelial cells”
T2 sequence (Q29010 whole entry): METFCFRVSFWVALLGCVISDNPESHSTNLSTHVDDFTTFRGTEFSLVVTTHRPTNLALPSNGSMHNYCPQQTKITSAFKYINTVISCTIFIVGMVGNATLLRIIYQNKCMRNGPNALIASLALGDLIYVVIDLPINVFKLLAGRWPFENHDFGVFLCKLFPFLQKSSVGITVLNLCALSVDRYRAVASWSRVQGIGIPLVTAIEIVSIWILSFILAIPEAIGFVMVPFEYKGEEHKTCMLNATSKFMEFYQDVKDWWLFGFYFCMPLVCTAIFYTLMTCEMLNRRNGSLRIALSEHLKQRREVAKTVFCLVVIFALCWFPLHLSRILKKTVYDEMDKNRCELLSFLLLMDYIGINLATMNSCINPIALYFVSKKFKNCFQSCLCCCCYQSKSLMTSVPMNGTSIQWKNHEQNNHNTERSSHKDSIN
Outline: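 Endothelium-free porcine aorta homogenized in 10 mM MOPS (pH 7.4) with 20% sucrose. Membranes spun 1000g 15 min, then supernatant 90000g 45 min, and resuspended in 5 mM HEPES-Tris. Incubated with 20 pM final 125I-ET-1 and graded compound concentrations in 50 mM Tris-HCl pH 7.4, 0.1% BSA, protease inhibitors, EDTA, 2 h at 25 °C. Filtered, washed, gamma-counted.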

[3] = biological target: T3, Endothelin receptor type B (Homo sapiens, UniProt P24530); assay: Ability to inhibit specific binding of [125I]- -ET-1 to human GH cells which express endothelin B receptor; format: cell-based
T3 sequence (P24530 whole entry): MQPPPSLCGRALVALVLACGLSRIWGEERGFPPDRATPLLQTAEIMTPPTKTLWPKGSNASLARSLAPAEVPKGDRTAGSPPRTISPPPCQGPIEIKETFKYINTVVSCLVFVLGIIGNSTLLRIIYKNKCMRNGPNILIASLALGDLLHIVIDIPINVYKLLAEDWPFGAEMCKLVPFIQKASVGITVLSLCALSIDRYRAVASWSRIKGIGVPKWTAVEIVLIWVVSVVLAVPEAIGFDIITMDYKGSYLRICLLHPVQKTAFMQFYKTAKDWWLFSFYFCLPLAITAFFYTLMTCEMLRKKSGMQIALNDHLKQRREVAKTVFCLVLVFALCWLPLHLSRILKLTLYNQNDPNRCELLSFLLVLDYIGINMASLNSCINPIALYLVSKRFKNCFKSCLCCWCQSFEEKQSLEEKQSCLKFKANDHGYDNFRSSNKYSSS

Structure (SMILES)	IC50 (Endothelin-1 receptor [1]) [µM]	IC50 (Endothelin-1 receptor [2]) [µM]	IC50 [3] [µM]
COc1ccccc1Oc1c(NS(=O)(=O)c2ccc(C(C)(C)C)cc2)nc(-c2ncccn2)nc1OCCO [BOSENTAN SODIUM]	0.0014	0.0075	
COc1cccc(Oc2c(NS(=O)(=O)c3ccc(C(C)(C)C)cc3)ncnc2OCCO)c1	0.23	0.16	1.1
